ChEMBL document CHEMBL5247575 (J Med Chem, 2018)

system: Acinetobacter baumannii; experiment: Synergistic antibacterial activity against Acinetobacter baumannii PR448 producing OXA-23 assessed as cefepime MIC at 8 ug/ml by broth microdilution method; assay type: functional; details: dose 8 µg/ml
In short: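 Broth microdilution per CLSI guidelines in frozen panels. Test compound held at fixed 8 mg/L while the partner β-lactam concentration was increased. Run in triplicate; modal MIC reported.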

SMILES | MIC
O=C(NNC(=O)[C@@H]1CC[C@@H]2CN1C(=O)N2OS(=O)(=O)O)[C@@H]1CCCNC1 [ZIDEBACTAM] | 8 µg/mL

system: Acinetobacter baumannii; experiment: Synergistic antibacterial activity against Acinetobacter baumannii PR474 producing OXA-23/24/40 assessed as cefepime MIC at 4 ug/ml by broth microdilution method; assay type: functional; details: dose 4 µg/ml

SMILES | MIC
O=C(NNC(=O)[C@@H]1CC[C@@H]2CN1C(=O)N2OS(=O)(=O)O)[C@@H]1CCCNC1 [ZIDEBACTAM] | 8 µg/mL

system: Acinetobacter baumannii; experiment: Synergistic antibacterial activity against Acinetobacter baumannii PR319 producing OXA-23/24/40 assessed as cefepime MIC at 4 ug/ml by broth microdilution method; assay type: functional; details: dose 4 µg/ml

SMILES | MIC
O=C(NNC(=O)[C@@H]1CC[C@@H]2CN1C(=O)N2OS(=O)(=O)O)[C@@H]1CCCNC1 [ZIDEBACTAM] | > 16 µg/mL

system: Klebsiella pneumoniae; experiment: Synergistic antibacterial activity against Klebsiella pneumoniae 729/1679 producing KPC-3 assessed as cefepime MIC at 4 ug/ml by broth microdilution method; assay type: functional; details: dose 4 µg/ml
In short: (§1)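 Broth microdilution per CLSI guidelines, using custom frozen panels. […] Each partner drug was also tested alone. MICs were run in triplicate and the modal value is reported.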

SMILES | MIC
O=C(NNC(=O)[C@@H]1CC[C@@H]2CN1C(=O)N2OS(=O)(=O)O)[C@@H]1CCCNC1 [ZIDEBACTAM] | ≤ 0.12 µg/mL

system: Klebsiella pneumoniae; experiment: Synergistic antibacterial activity against Klebsiella pneumoniae 729/1679 producing KPC-3 assessed as cefepime MIC at 8 ug/ml by broth microdilution method; assay type: functional; details: dose 8 µg/ml; in short: as §1

SMILES | MIC
O=C(NNC(=O)[C@@H]1CC[C@@H]2CN1C(=O)N2OS(=O)(=O)O)[C@@H]1CCCNC1 [ZIDEBACTAM] | ≤ 0.12 µg/mL

system: Klebsiella pneumoniae; experiment: Synergistic antibacterial activity against Klebsiella pneumoniae 1398/2291 producing KPC-3 assessed as meropenem MIC at 4 ug/ml by broth microdilution method; assay type: functional; details: dose 4 µg/ml; in short: as §1

SMILES | MIC
O=C(NNC(=O)[C@@H]1CC[C@@H]2CN1C(=O)N2OS(=O)(=O)O)[C@@H]1CCCNC1 [ZIDEBACTAM] | ≤ 0.12 µg/mL

system: Acinetobacter baumannii; experiment: Synergistic antibacterial activity against ADC deleted Acinetobacter baumannii transfected with pWH1266 producing OXA-24/40 assessed as meropenem MIC at 4 ug/ml by broth microdilution method; assay type: functional; details: dose 4 µg/ml

SMILES | MIC
O=C(NNC(=O)[C@@H]1CC[C@@H]2CN1C(=O)N2OS(=O)(=O)O)[C@@H]1CCCNC1 [ZIDEBACTAM] | > 16 µg/mL

system: Klebsiella pneumoniae; experiment: Synergistic antibacterial activity against Klebsiella pneumoniae 1315/2198 producing KPC-3 assessed as meropenem MIC at 4 ug/ml by broth microdilution method; assay type: functional; details: dose 4 µg/ml; in short: as §1

SMILES | MIC
O=C(NNC(=O)[C@@H]1CC[C@@H]2CN1C(=O)N2OS(=O)(=O)O)[C@@H]1CCCNC1 [ZIDEBACTAM] | ≤ 0.12 µg/mL

system: Klebsiella pneumoniae; experiment: Synergistic antibacterial activity against Klebsiella pneumoniae 776/1742 producing KPC-2 assessed as meropenem MIC at 4 ug/ml by broth microdilution method; assay type: functional; details: dose 4 µg/ml

SMILES | MIC
O=C(NNC(=O)[C@@H]1CC[C@@H]2CN1C(=O)N2OS(=O)(=O)O)[C@@H]1CCCNC1 [ZIDEBACTAM] | ≤ 0.12 µg/mL

system: Acinetobacter baumannii; experiment: Synergistic antibacterial activity against Acinetobacter baumannii PR381 producing OXA-24/40 assessed as cefepime MIC at 4 ug/ml by broth microdilution method; assay type: functional; details: dose 4 µg/ml

SMILES | MIC
O=C(NNC(=O)[C@@H]1CC[C@@H]2CN1C(=O)N2OS(=O)(=O)O)[C@@H]1CCCNC1 [ZIDEBACTAM] | 16 µg/mL

system: Pseudomonas aeruginosa; experiment: Synergistic antibacterial activity against Pseudomonas aeruginosa CL232 assessed as meropenem MIC at 8 ug/ml by broth microdilution method; assay type: functional; details: dose 8 µg/ml

SMILES | MIC
O=C(NNC(=O)[C@@H]1CC[C@@H]2CN1C(=O)N2OS(=O)(=O)O)[C@@H]1CCCNC1 [ZIDEBACTAM] | > 16 µg/mL

system: Klebsiella pneumoniae; experiment: Synergistic antibacterial activity against Klebsiella pneumoniae 1108/1989 producing KPC-3 assessed as meropenem MIC at 8 ug/ml by broth microdilution method; assay type: functional; details: dose 8 µg/ml; in short: as §1

SMILES | MIC
O=C(NNC(=O)[C@@H]1CC[C@@H]2CN1C(=O)N2OS(=O)(=O)O)[C@@H]1CCCNC1 [ZIDEBACTAM] | ≤ 0.12 µg/mL

system: Klebsiella pneumoniae; experiment: Synergistic antibacterial activity against Klebsiella pneumoniae 776/1742 producing KPC-2 assessed as meropenem MIC at 8 ug/ml by broth microdilution method; assay type: functional; details: dose 8 µg/ml

SMILES | MIC
O=C(NNC(=O)[C@@H]1CC[C@@H]2CN1C(=O)N2OS(=O)(=O)O)[C@@H]1CCCNC1 [ZIDEBACTAM] | ≤ 0.12 µg/mL

system: Klebsiella pneumoniae; experiment: Synergistic antibacterial activity against Klebsiella pneumoniae 1084/1957 producing KPC-3 assessed as meropenem MIC at 8 ug/ml by broth microdilution method; assay type: functional; details: dose 8 µg/ml; in short: as §1

SMILES | MIC
O=C(NNC(=O)[C@@H]1CC[C@@H]2CN1C(=O)N2OS(=O)(=O)O)[C@@H]1CCCNC1 [ZIDEBACTAM] | ≤ 0.12 µg/mL

system: Escherichia coli; experiment: Synergistic antibacterial activity against Escherichia coli DH10B transfected with pBC SK (-) OXA-48 assessed as meropenem MIC at 4 ug/ml by broth microdilution method; assay type: functional; details: dose 4 µg/ml; in short: as §1

SMILES | MIC
O=C(NNC(=O)[C@@H]1CC[C@@H]2CN1C(=O)N2OS(=O)(=O)O)[C@@H]1CCCNC1 [ZIDEBACTAM] | ≤ 0.12 µg/mL

system: Acinetobacter baumannii; experiment: Synergistic antibacterial activity against ADC deleted Acinetobacter baumannii assessed as cefepime MIC at 8 ug/ml by broth microdilution method; assay type: functional; details: dose 8 µg/ml

SMILES | MIC
O=C(NNC(=O)[C@@H]1CC[C@@H]2CN1C(=O)N2OS(=O)(=O)O)[C@@H]1CCCNC1 [ZIDEBACTAM] | 0.5 µg/mL

system: Klebsiella pneumoniae; experiment: Synergistic antibacterial activity against Klebsiella pneumoniae 776/1742 producing KPC-2 assessed as cefepime MIC at 8 ug/ml by broth microdilution method; assay type: functional; details: dose 8 µg/ml

SMILES | MIC
O=C(NNC(=O)[C@@H]1CC[C@@H]2CN1C(=O)N2OS(=O)(=O)O)[C@@H]1CCCNC1 [ZIDEBACTAM] | ≤ 0.12 µg/mL
